Measured values as given in ChEMBL document CHEMBL1221302, “Discovery of imidazo[1,2-b]pyridazine derivatives as IKKbeta inhibitors. Part 1: Hit-to-lead study and structure-activity relationship” (Bioorg Med Chem Lett, 2010).

Legend:
[1] = tested on: THP-1; experiment: Antiinflammatory activity in human THP1 cells assessed as inhibition of LPS-induced TNFalpha production after 4 hrs by ELISA; format: functional, cell-based; details: THP-1, 4 h
Outline: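 THP-1 cells primed 3–4 days with 100 nM calcitriol in RPMI-1640 containing 10% FBS, then cultured overnight without calcitriol. Resuspended in RPMI-1640 with 25 mM HEPES at 1.5×10^5 cells/mL. Compound and E. coli O111:B4 LPS added together, 4 h at 37 °C in 5% CO2. TNFα measured in the centrifuged supernatant by ELISA.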

[2] = biological target: T1, Inhibitor of nuclear factor kappa-B kinase subunit beta (Homo sapiens, UniProt O14920); experiment: Inhibition of purified His-tagged IKK-beta after 15 mins
T1 sequence (O14920 whole entry): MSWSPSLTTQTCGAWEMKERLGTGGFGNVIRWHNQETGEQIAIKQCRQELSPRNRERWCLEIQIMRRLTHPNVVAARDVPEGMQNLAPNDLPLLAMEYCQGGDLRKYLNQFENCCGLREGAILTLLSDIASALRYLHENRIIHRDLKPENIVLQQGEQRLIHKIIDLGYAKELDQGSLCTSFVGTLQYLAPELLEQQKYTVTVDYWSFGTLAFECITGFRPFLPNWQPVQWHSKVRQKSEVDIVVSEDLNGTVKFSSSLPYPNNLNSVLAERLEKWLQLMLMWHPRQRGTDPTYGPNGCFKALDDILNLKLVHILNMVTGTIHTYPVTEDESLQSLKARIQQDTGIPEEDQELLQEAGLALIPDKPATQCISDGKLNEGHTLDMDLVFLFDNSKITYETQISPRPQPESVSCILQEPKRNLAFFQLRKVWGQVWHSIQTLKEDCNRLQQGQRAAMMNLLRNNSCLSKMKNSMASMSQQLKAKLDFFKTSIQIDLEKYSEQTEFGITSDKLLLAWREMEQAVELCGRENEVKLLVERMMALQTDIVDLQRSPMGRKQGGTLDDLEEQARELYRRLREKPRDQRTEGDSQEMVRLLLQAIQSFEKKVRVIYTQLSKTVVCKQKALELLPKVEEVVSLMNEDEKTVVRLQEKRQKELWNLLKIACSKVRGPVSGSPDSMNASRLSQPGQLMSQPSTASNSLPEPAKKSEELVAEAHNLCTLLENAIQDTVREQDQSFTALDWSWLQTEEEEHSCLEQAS

[3] = biological target: T2, Inhibitor of nuclear factor kappa-B kinase subunit alpha (Homo sapiens, UniProt O15111); experiment: Inhibition of recombinant IKKalpha after 15 mins
T2 sequence (O15111 whole entry): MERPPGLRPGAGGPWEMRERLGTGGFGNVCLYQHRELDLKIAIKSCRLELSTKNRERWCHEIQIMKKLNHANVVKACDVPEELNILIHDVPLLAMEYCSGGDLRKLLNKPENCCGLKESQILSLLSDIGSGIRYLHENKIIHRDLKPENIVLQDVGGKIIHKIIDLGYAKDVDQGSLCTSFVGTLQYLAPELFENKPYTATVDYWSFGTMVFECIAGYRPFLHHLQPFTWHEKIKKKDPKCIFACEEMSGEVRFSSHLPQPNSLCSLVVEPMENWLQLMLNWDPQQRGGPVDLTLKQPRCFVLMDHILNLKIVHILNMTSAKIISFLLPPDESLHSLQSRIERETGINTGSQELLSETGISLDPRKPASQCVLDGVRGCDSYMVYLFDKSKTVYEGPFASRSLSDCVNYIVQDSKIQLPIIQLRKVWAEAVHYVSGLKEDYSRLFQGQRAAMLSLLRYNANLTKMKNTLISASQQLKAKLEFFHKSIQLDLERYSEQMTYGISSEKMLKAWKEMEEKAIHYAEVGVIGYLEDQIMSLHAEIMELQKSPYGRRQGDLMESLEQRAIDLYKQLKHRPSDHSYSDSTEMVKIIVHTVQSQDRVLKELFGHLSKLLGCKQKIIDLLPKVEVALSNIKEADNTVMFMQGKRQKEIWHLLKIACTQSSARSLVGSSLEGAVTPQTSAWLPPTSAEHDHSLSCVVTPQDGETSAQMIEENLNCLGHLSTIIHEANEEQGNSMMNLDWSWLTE

[4] = biological target: Cyclin-dependent kinase 2 (Homo sapiens, UniProt P24941); experiment: Inhibition of recombinant CDK2 after 15 mins
[5] = biological target: Glycogen synthase kinase-3 beta (Homo sapiens, UniProt P49841); experiment: Inhibition of recombinant GSK3-beta after 15 mins
Glycogen synthase kinase-3 beta, sequence (P49841 whole entry): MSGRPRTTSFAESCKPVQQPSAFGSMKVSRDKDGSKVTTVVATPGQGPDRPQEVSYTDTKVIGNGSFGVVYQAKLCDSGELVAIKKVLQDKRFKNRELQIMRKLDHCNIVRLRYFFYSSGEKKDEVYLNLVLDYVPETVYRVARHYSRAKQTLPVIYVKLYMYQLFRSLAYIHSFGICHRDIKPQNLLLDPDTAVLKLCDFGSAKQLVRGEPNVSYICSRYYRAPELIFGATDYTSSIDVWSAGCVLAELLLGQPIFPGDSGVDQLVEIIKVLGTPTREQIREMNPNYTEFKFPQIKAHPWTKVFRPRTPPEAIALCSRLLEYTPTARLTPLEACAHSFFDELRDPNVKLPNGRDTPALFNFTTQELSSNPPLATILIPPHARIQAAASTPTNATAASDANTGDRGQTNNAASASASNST
Outline: (§1)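 Each recombinant kinase was assayed with ATP at its own Km.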

[6] = biological target: Mitogen-activated protein kinase 10 (Homo sapiens, UniProt P53779); experiment: Inhibition of recombinant JNK3 after 15 mins; outline: as §1
Mitogen-activated protein kinase 10, sequence (P53779 whole entry): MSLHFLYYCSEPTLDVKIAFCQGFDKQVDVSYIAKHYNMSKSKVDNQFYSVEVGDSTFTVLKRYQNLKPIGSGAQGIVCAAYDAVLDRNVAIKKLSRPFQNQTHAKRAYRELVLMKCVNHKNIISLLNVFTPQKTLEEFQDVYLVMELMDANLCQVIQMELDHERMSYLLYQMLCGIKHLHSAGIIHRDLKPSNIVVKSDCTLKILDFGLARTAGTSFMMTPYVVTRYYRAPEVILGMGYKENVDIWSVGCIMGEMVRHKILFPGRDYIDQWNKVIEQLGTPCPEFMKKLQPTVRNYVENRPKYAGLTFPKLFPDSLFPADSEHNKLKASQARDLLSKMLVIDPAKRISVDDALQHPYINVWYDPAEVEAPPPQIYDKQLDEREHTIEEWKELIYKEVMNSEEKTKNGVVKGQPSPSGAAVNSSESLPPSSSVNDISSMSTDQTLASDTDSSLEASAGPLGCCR

[7] = biological target: Mitogen-activated protein kinase 14 (Homo sapiens, UniProt Q16539); experiment: Inhibition of recombinant p38alpha after 15 mins; outline: as §1
Mitogen-activated protein kinase 14, sequence (Q16539 whole entry): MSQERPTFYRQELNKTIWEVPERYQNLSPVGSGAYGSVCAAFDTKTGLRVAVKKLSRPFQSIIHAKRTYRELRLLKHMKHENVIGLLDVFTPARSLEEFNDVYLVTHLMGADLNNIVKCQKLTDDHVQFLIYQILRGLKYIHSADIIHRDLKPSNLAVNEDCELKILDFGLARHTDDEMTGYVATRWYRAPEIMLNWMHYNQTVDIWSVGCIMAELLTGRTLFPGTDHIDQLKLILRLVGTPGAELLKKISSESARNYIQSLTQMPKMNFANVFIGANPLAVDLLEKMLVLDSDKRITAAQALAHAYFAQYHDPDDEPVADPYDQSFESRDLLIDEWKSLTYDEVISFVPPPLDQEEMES

[8] = Apparent permeability of the compound at pH 7.4 by PAMPA method; format: ADME

SMILES	IC50 [1] [µM]	IC50 [2] [µM]	also measured
CN(C)CCCNC(=O)c1ccc(-c2cnc3ccc(NCc4ccc(Cl)c(Cl)c4)nn23)cc1	> 30		
O=C(NCCN1CCCC1)c1ccc(-c2cnc3ccc(NCc4ccc(Cl)c(Cl)c4)nn23)cc1	> 30	0.59	IC50 [3]: 4.6 µM; IC50 [4]: > 100 µM; IC50 [5]: > 100 µM; IC50 [6]: 90 µM; IC50 [7]: > 100 µM
O=C(NCCN1CCCCC1)c1ccc(-c2cnc3ccc(NCc4ccc(Cl)c(Cl)c4)nn23)cc1	> 30		
O=C(NCCN1CCOCC1)c1ccc(-c2cnc3ccc(NCc4ccc(Cl)c(Cl)c4)nn23)cc1		> 30	
CC(C)(N)CNC(=O)c1ccc(-c2cnc3ccc(NCc4ccc(Cl)c(Cl)c4)nn23)cc1	6.5		
O=C(NCCNc1ccccc1)c1ccc(-c2cnc3ccc(NCc4ccc(Cl)c(Cl)c4)nn23)cc1	> 30		
O=C(NC[C@@H]1CCNC1)c1ccc(-c2cnc3ccc(NCc4ccc(Cl)c(Cl)c4)nn23)cc1	17	10	
O=C(NCC1CCNCC1)c1ccc(-c2cnc3ccc(NCc4ccc(Cl)c(Cl)c4)nn23)cc1	> 30		
O=C(NC1CCNC1)c1ccc(-c2cnc3ccc(NCc4ccc(Cl)c(Cl)c4)nn23)cc1 (stereo not drawn)	6.5		
CN(C)CCN(C)C(=O)c1ccc(-c2cnc3ccc(NCc4ccc(Cl)c(Cl)c4)nn23)cc1	15		
NC1CN(C(=O)c2ccc(-c3cnc4ccc(NCc5ccc(Cl)c(Cl)c5)nn34)cc2)C1	> 30		
CN1CCN(C(=O)c2ccc(-c3cnc4ccc(NCc5ccc(Cl)c(Cl)c5)nn34)cc2)CC1	12		
O=C(NC[C@@H]1CCCN1)c1ccc(-c2cnc3ccc(NCC4CC4)nn23)cc1	0.69	0.055	IC50 [3]: 40 µM; IC50 [4]: > 100 µM; IC50 [5]: > 100 µM; IC50 [6]: > 100 µM; IC50 [7]: > 100 µM; Papp [8]: < 2 ×10⁻⁶ cm/s
O=C(NC[C@@H]1CCCN1)c1ccc(-c2cnc3ccc(NCc4ccccc4)nn23)cc1	3.7		
O=C(NC[C@@H]1CCCN1)c1ccc(-c2cnc3ccc(NCc4cccc(Cl)c4)nn23)cc1	2.7	0.19	IC50 [3]: > 4 µM; IC50 [4]: > 100 µM; IC50 [5]: > 100 µM; IC50 [6]: 78 µM; IC50 [7]: > 100 µM; Papp [8]: < 2 ×10⁻⁶ cm/s
O=C(NC[C@@H]1CCCN1)c1ccc(-c2cnc3ccc(NCCCO)nn23)cc1	> 30		
CC(=O)NCCNc1ccc2ncc(-c3ccc(C(=O)NC[C@@H]4CCCN4)cc3)n2n1	> 30		
O=C(NC[C@@H]1CCCN1)c1ccc(-c2cnc3ccc(NCCc4cnc[nH]4)nn23)cc1	> 30	3	
O=C(NC[C@@H]1CCCN1)c1ccc(-c2cnc3ccc(NCCCn4ccnc4)nn23)cc1	> 30	0.38	
O=C(NC[C@@H]1CCCN1)c1ccc(-c2cnc3ccc(N[C@H]4CC[C@H](O)CC4)nn23)cc1	> 30		
CN(C)c1ccc2ncc(-c3ccc(C(=O)NC[C@@H]4CCCN4)cc3)n2n1	20		
O=C(NC[C@@H]1CCCN1)c1ccc(-c2cnc3ccc(N4CCOCC4)nn23)cc1		> 30	
O=C(NC[C@@H]1CCCN1)c1ccc(-c2cnc3ccc(N4CCC(O)CC4)nn23)cc1		> 30	
CN(C)CCNC(=O)c1ccc(-c2cnc3ccc(NCC4CC4)nn23)cc1	0.69	0.2	IC50 [3]: > 100 µM; IC50 [4]: > 100 µM; IC50 [5]: > 100 µM; IC50 [6]: > 100 µM; IC50 [7]: > 100 µM; Papp [8]: > 50 ×10⁻⁶ cm/s
CN(C)CCN(C)C(=O)c1ccc(-c2cnc3ccc(NCC4CC4)nn23)cc1	2.4		
CC(N)CNC(=O)c1ccc(-c2cnc3ccc(NCC4CC4)nn23)cc1 (stereo not drawn)	1.5	0.31	
CC(CN(C)C)NC(=O)c1ccc(-c2cnc3ccc(NCC4CC4)nn23)cc1 (stereo not drawn)	2.1		
O=C(c1ccc(-c2cnc3ccc(NCC4CC4)nn23)cc1)N1CCC[C@H]1CN1CCCC1		5.1	
CN1CCC[C@H]1CNC(=O)c1ccc(-c2cnc3ccc(NCC4CC4)nn23)cc1	1.3	0.11	
NCCNC(=O)c1ccc(-c2cnc3ccc(NCc4ccc(Cl)c(Cl)c4)nn23)cc1	2.4		

More lines, main results first:

IC50 [1] [µM]	IC50 [2] [µM]	SMILES	also measured
0.49		CCN1CCC[C@H]1CNC(=O)c1ccc(-c2cnc3ccc(NCC4CC4)nn23)cc1	
4.7		NCCCNC(=O)c1ccc(-c2cnc3ccc(NCc4ccc(Cl)c(Cl)c4)nn23)cc1	
4	0.32	O=C(NC[C@@H]1CCCN1)c1ccc(-c2cnc3ccc(NCc4ccc(Cl)c(Cl)c4)nn23)cc1	IC50 [3]: 2.2 µM; IC50 [4]: 95 µM; IC50 [5]: > 100 µM; IC50 [6]: > 100 µM; IC50 [7]: > 100 µM; Papp [8]: < 2 ×10⁻⁶ cm/s
4.4		O=C(NC1CCNCC1)c1ccc(-c2cnc3ccc(NCc4ccc(Cl)c(Cl)c4)nn23)cc1	
> 30		O=C(NCc1ccccn1)c1ccc(-c2cnc3ccc(NCc4ccc(Cl)c(Cl)c4)nn23)cc1	
> 30	1.4	O=C(c1ccc(-c2cnc3ccc(NCc4ccc(Cl)c(Cl)c4)nn23)cc1)N1CCC(N2CCCC2)CC1	
27	27	CCNC(=O)c1ccc(-c2cnc3ccc(NCc4ccc(Cl)c(Cl)c4)nn23)cc1	
1.7		NC(=O)c1ccc(-c2cnc3ccc(NCc4ccc(Cl)c(Cl)c4)nn23)cc1	
29		CNc1ccc2ncc(-c3ccc(C(=O)NC[C@@H]4CCCN4)cc3)n2n1	
1.7	0.27	CC(C)Nc1ccc2ncc(-c3ccc(C(=O)NC[C@@H]4CCCN4)cc3)n2n1	
3.2		O=C(NC[C@@H]1CCCN1)c1ccc(-c2cnc3ccc(NC4CC4)nn23)cc1	
> 30		O=C(NC[C@@H]1CCCN1)c1ccc(-c2cnc3ccc(NCCO)nn23)cc1	
1.2		CCN(CC)CCNC(=O)c1ccc(-c2cnc3ccc(NCC4CC4)nn23)cc1	
2.1	0.16	O=C(c1ccc(-c2cnc3ccc(NCC4CC4)nn23)cc1)N1CCC[C@@H]1CN1CCCC1	
1.6	0.1	O=C(NC[C@H]1CCCN1)c1ccc(-c2cnc3ccc(NCC4CC4)nn23)cc1	
1.5		O=C(NC[C@@H]1CCCCN1)c1ccc(-c2cnc3ccc(NCC4CC4)nn23)cc1	
> 30		CN(C)CCNC(=O)c1ccc(-c2cnc3ccc(NCc4ccc(Cl)c(Cl)c4)nn23)cc1	IC50 [4]: > 100 µM; IC50 [5]: > 100 µM
